The structures appear in SMILES notation. The source made the active and inactive calls. The rule behind the calls is not given here. Bounds are passed on as bounds.

We go through ten compounds from ChEMBL document CHEMBL4145668, “Dipeptide Prodrugs of the Glutamate Modulator Riluzole” (ACS Med Chem Lett, 2018).

The nature of data set [1]: Prodrug conversion in simulated gastric fluid assessed as riluzole formation by measuring compound half life at 0.01 mg/ml by LC/MS analysis. The data set is classed as ADME. Particulars: simulated gi fluid. The method, boiled down:
(§1)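 Each prodrug was incubated in pH 7.4 buffer, fresh rat serum, simulated gastric fluid or simulated intestinal fluid. Prodrug disappearance was followed for up to 2-4 h to derive a half-life in hours.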

Data set [2] can be described thus: Prodrug conversion in simulated intestinal fluid assessed as riluzole formation by measuring compound half life at 0.01 mg/ml by LC/MS analysis. Particulars: simulated gi fluid. The data set is classed as ADME. The method, boiled down: as §1
Data set [3] can be described thus: Prodrug conversion in rat serum assessed as riluzole formation by measuring compound half life. The format is ADME, cell-free. The method, boiled down: as §1
Data set [4] in a line: Prodrug conversion in pH 7.4 buffer assessed as riluzole formation by measuring compound half life. The format is physicochemical. The method, boiled down:
as §1

In data set [5] the test system is Homo sapiens. Description: Antitumor activity against human C8161 cells xenografted in mouse assessed as tumor growth inhibition at 7.5 mg/kg, po administered once daily via gavage for 21 days measured at 7 days interval during compound dosing. The data set is classed as functional, organism-based. The method, boiled down:
(§2)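 Nude mice were inoculated in the flank with 10^6 human C8161 melanoma cells. When tumors reached 40 mm3, the mice were randomized into groups of similar tumor volume. Vehicle was DMSO. Dosing was daily by oral gavage for 21 days, and tumor growth was followed.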
Background: In xenograft studies the graft and the host belong to different species.

The nature of data set [6]: Efflux ratio of apparent permeability […] in human Caco2 cells. The data set is classed as ADME, cell-based. Particulars: Caco-2. On the technique in general: Passage across Caco-2 layers is used to estimate intestinal permeability.
Data set [7] is described as follows: Tmax in Sprague-Dawley rat at 2.8 mg/kg, iv. The note with it: in vivo. The format is ADME, organism-based.
The test system of data set [8] is Rattus norvegicus. Briefly: Tmax in Sprague-Dawley rat assessed as riluzole level at 2.8 mg/kg, iv measured up to 8 hrs. The format is ADME, organism-based. The note with it: in vivo.
Data set [9] has as its target T1, CYP3A4 (Homo sapiens, UniProt P08684). Description: Inhibition of CYP3A4 (unknown origin) at 10 uM using testosterone as substrate relative to control. The data set is classed as ADME. The note with it: probe testosterone.
A short description of data set [10]: Apparent permeability across apical to basolateral side in human Caco2 cells. The data set is classed as ADME, cell-based. Particulars: Caco-2. The method, boiled down:
(§3)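 Bidirectional transport across Caco-2 monolayers was measured as Papp A-B and Papp B-A in nm/s. Efflux ratio was calculated as B-A over A-B.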

Data set [11] is described as follows: Cmax in Sprague-Dawley rat at 2.8 mg/kg, iv. The data set is classed as ADME, organism-based. The arrangement: dose 2.8 mg/kg, route intravenous. Particulars: in vivo.
The subject of data set [12] is Rattus norvegicus. Briefly: Oral bioavailability in Sprague-Dawley rat at 14.6 mg/kg. The data set is classed as ADME, organism-based. The note with it: in vivo. An outline of the steps: (§4)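 Male Sprague-Dawley rats received a single oral dose. Plasma prodrug and riluzole levels were monitored up to eight hours after dosing.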
The target of data set [13] is T1, CYP3A4. Description: Inhibition of CYP3A4 (unknown origin) at 10 uM using midazolam as substrate relative to control. The format is ADME. The note with it: probe midazolam.
The target of another data set is T2, CYP1A2 (Homo sapiens, UniProt P05177).
T2 sequence (P05177 whole entry): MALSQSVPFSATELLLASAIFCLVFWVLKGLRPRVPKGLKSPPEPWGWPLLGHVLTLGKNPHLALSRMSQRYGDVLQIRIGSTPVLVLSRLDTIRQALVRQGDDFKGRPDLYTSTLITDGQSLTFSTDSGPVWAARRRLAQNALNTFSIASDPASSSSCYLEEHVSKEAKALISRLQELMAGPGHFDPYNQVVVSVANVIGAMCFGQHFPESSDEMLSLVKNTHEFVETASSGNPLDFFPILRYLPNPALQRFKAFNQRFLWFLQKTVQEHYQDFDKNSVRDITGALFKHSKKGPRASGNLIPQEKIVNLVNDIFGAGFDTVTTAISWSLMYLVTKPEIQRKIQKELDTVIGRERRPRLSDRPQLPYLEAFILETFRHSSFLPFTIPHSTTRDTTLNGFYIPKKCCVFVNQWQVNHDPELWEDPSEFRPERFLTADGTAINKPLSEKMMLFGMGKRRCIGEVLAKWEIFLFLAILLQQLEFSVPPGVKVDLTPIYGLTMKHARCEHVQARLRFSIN
Briefly: Inhibition of CYP1A2 (unknown origin) at 10 uM relative to control. The data set is classed as ADME.

In data set [14] the test system is Rattus norvegicus. Description: Cmax in Sprague-Dawley rat assessed as riluzole level at 14.6 mg/kg, po measured up to 8 hrs. The data set is classed as ADME, organism-based. More on the design: dose 14.6 mg/kg, route oral. The note with it: in vivo. The method, boiled down:
as §4

Data set [15] deals with Rattus norvegicus. Description: Tmax in Sprague-Dawley rat assessed as riluzole level at 14.6 mg/kg, po measured up to 8 hrs. The format is ADME, organism-based. The note with it: in vivo. An outline of the steps:
as §4

Data set [16] can be described thus: Apparent permeability across basolateral to apical side in human Caco2 cells. The format is ADME, cell-based. Particulars: Caco-2. An outline of the steps: as §3
Data set [17] concerns Homo sapiens. Description: Antitumor activity against human C8161 cells xenografted in mouse assessed as tumor growth inhibition at 4.9 to 14.8 mg/kg, po administered once daily via gavage for 21 days measured at 7 days interval during compound dosing. The format is functional, organism-based. The method, boiled down: as §2
Data set [18] in a line: Prodrug conversion in dog liver microsomes assessed as riluzole formation by measuring half life. The data set is classed as ADME, Canis lupus familiaris, microsome. An outline of the steps: (§5)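 Prodrug stability was tested in human, mouse, rat and dog liver microsomes, and a half-life in minutes was reported.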
For orientation: Microsomes from liver hold many membrane-bound enzymes, among them those of drug oxidation.

In data set [19] the test system is Rattus norvegicus. Description: Cmax in Sprague-Dawley rat assessed as riluzole level at 2.8 mg/kg, iv measured up to 8 hrs. The format is ADME, organism-based. More on the design: dose 2.8 mg/kg, route intravenous. The note with it: in vivo.
Data set [20] in a line: Prodrug conversion in mouse plasma xenografted with human C8161 cells assessed as riluzole formation at 4.9 to 14.8 mg/kg, po administered via gavage measured 2 hrs post dose. The note with it: in vivo. The data set is classed as ADME, organism-based. An outline of the steps:
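In C8161 xenograft-bearing nude mice given daily oral gavage doses, plasma was sampled from selected animals 2 hours post dosing to check riluzole exposure.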

Data set [21] concerns Rattus norvegicus. Description: Half life in Sprague-Dawley rat assessed as riluzole level at 2.8 mg/kg, iv measured up to 8 hrs. The data set is classed as ADME, organism-based. Particulars: in vivo.
The test system of data set [22] is Rattus norvegicus. Briefly: AUClast in Sprague-Dawley rat assessed as riluzole level at 2.8 mg/kg, iv measured up to 8 hrs. The format is ADME, organism-based. More on the design: time < 8 hr, dose 2.8 mg/kg, route intravenous. Particulars: in vivo.
The nature of data set [23]: Prodrug conversion in rat liver microsomes assessed as riluzole formation by measuring half life. The data set is classed as ADME, microsome. An outline of the steps:
as §5

In data set [24] the test system is Rattus norvegicus. Description: AUClast in Sprague-Dawley rat assessed as riluzole level at 14.6 mg/kg, po measured up to 8 hrs. The format is ADME, organism-based. The arrangement: time < 8 hr, dose 14.6 mg/kg, route oral. The note with it: in vivo. The method, boiled down: as §4
The nature of data set [25]: Prodrug conversion in mouse liver microsomes assessed as riluzole formation by measuring half life. The data set is classed as ADME, microsome. The method, boiled down:
as §5

Data set [26] can be described thus: Prodrug conversion in human liver microsomes assessed as riluzole formation by measuring half life. The format is ADME, microsome. The method, boiled down: as §5
The target of a further data set is CYP2D6 (Homo sapiens, UniProt P10635). Briefly: Inhibition of CYP2D6 (unknown origin) at 10 uM relative to control. The data set is classed as ADME.
Sequence of CYP2D6 (P10635 whole entry): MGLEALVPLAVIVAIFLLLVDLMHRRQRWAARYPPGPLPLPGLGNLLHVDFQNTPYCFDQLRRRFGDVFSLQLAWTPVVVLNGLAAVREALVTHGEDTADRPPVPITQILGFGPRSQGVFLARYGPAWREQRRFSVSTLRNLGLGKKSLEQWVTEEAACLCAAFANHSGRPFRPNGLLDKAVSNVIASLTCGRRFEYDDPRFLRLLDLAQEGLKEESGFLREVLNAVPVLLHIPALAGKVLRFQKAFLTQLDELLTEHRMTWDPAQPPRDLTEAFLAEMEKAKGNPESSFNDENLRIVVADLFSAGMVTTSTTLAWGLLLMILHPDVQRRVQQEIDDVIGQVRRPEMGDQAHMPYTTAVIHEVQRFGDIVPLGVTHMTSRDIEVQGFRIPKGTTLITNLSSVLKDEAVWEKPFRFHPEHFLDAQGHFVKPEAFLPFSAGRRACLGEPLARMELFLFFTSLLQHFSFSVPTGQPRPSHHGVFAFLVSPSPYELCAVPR

T1 sequence (P08684 whole entry): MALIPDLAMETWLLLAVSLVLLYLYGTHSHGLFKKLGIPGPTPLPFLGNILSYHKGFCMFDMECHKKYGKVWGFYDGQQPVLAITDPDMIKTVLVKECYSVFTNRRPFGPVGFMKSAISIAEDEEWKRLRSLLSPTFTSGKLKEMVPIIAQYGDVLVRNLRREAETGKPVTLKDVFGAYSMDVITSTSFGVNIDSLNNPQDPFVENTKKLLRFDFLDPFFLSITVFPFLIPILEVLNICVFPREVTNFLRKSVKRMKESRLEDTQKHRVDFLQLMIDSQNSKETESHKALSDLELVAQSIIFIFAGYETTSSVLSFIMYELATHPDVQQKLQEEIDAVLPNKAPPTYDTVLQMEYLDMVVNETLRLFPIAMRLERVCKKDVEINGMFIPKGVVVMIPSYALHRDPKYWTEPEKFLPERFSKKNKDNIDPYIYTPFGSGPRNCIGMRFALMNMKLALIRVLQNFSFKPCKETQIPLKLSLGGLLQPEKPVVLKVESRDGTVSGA

With `NCC(=O)N1CCC[C@@H]1C(=O)Nc1nc2ccc(OC(F)(F)F)cc2s1`, the t1/2 in [1] is 2.5 h; in data set [2] it was < 1 h; in data set [3], 0.25 h; in data set [4], 0.2 h.
For `CC(C)NCC(=O)N(C)CC(=O)Nc1nc2ccc(OC(F)(F)F)cc2s1` the same measures were > 4 h, > 4 h, > 2 h and > 24 h.
For `CC(C)(C)NCC(=O)NC(C)(C)C(=O)Nc1nc2ccc(OC(F)(F)F)cc2s1` the same measures were > 4 h, > 4 h, > 2 h and > 2 h.
For `CCNCC(=O)N(C)CC(=O)Nc1nc2ccc(OC(F)(F)F)cc2s1` the same measures were > 4 h, < 1 h, < 0.25 h and < 0.25 h.
Take `CN(CC(=O)Nc1nc2ccc(OC(F)(F)F)cc2s1)C(=O)CN`: the t1/2 in [3] and in data set [4] was < 0.1 h each time.
For `Nc1nc2ccc(OC(F)(F)F)cc2s1`, in the data set with Homo sapiens [5], the TGI entry is “Active”.
Regarding `CNCC(=O)N(C)CC(=O)Nc1nc2ccc(OC(F)(F)F)cc2s1`, the t1/2 in data set [1] is > 4 h; in [2], < 1 h; in [3], < 0.1 h; in data set [4], < 0.1 h.
The efflux ratio is a quotient of directional permeabilities that is used to spot active efflux. In general, Tmax refers to the time at which the peak concentration occurs. As a reminder, the inhibition is the share of the control response that was lost under treatment. Read a high inhibition as a response far below the control. What is called Papp A→B is the apparent permeability from the apical to the basolateral side of a cell layer. In general, Cmax refers to the maximum level reached in the sampled fluid or tissue. What is called Papp B→A is the apparent permeability from the basolateral to the apical side of a cell layer. `CN(CC(=O)Nc1nc2ccc(OC(F)(F)F)cc2s1)C(=O)CNC(C)(C)C`: the t1/2 in data set [1] was > 4 h; in [2], > 4 h; in data set [3], > 2 h; in [4], > 24 h; in data set [18], > 60 min; in the data set on Rattus norvegicus [21] it was 7.83 h. Besides, the t1/2 in [23], in data set [25] and in [26] was > 60 min each time. In data set [6], the efflux ratio was determined as 1.7. For the same compound, the results for the Tmax (in [7]; in the data set on Rattus norvegicus [8]; with Rattus norvegicus [15]) were 0 h, 46.8 min and 8 h, respectively. In addition, the inhibition at 10 µM at CYP3A4 [9], on CYP3A4 [13], against CYP1A2 and on CYP2D6 was < 10% each time. Further, in data set [10], the Papp A→B was found to be 1.38 ×10⁻⁶ cm/s. The Cmax was 1730 ng/mL in [11], 1587 ng/mL in the data set with Rattus norvegicus [14] and 187 ng/mL with Rattus norvegicus [19]. In addition, the F with Rattus norvegicus [12] was determined as 70%. The Papp B→A in data set [16] turned out to be 2.41 ×10⁻⁶ cm/s. Besides, the TGI entry in the data set on Homo sapiens [17] was “Active”. For the same compound, the Drug metabolism result in data set [20] is recorded as “Metabolite_Detected”. Also, the results for the AUClast with Rattus norvegicus [22] and in the data set with Rattus norvegicus [24] were 1137 ng·h/mL and 20518 ng·h/mL, respectively.
On to `CC(C)(NC(=O)CN)C(=O)Nc1nc2ccc(OC(F)(F)F)cc2s1`, for which the t1/2 in data set [1] is > 4 h; in data set [2], < 1 h; in [3] it was 2 h.
Take `CC(C)(C)NCC(=O)N1CCC[C@@H]1C(=O)Nc1nc2ccc(OC(F)(F)F)cc2s1`: the t1/2 in [3] was > 2 h; in data set [4], > 24 h.
